Values belong to the molecule of their own block, whether it stands above or below them.
Tests used:
[1] = system: A-431; experiment: Cytotoxicity against human A431 cells overexpressing HER-1 gene after 72 hrs by SRB assay; type: functional, cell-based; settings: A-431, 72 h
Method in brief: (§1)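 A431 and SK-Br3 cells grown in DMEM (4.5 g/L glucose, 1.5 g/L sodium bicarbonate) with 10% FBS at 37 °C, humidified 5% CO2. Proliferation/growth inhibition IC50 values are means of three independent experiments, each run in duplicate.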

[2] = system: SK-BR-3; experiment: Cytotoxicity against human SKBR3 cells overexpressing HER-2 gene after 72 hrs by SRB assay; type: functional, cell-based; settings: SK-BR-3, 72 h; method in brief: as §1
[3] = Half life in mouse liver microsomes at 5 uM
[4] = Half life in dog liver microsomes at 5 uM
[5] = Half life in rat liver microsomes at 5 uM
[6] = Half life in human liver microsomes at 5 uM
[7] = Oral bioavailability in Sprague-Dawley rat at 5 mg/kg; type: ADME, organism-based; settings: in vivo
Method in brief: (§2)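 Male ICR mice (27 5 g) and male Sprague-Dawley rats (250 10 g), n = 3 per route. Single oral gavage dose (mice 10 mg/kg, rats 5 mg/kg) and tail-vein iv dose (mice 2 mg/kg, rats 1 mg/kg). Compound given as HCl salt in 30% PEG400 and 5% ethanol in distilled water. Jugular blood drawn at set times over at least 24 h into heparin. Plasma level measured by LC/MS/MS after acetonitrile protein precipitation.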

[8] = AUC (0 to last) in Sprague-Dawley rat at 5 mg/kg, po; type: ADME, organism-based; parameters: dose 5 mg/kg, route oral, time 0 - last; settings: plasma; method in brief: as §2
[9] = Half life in ICR mouse at 10 mg/kg, po; type: ADME, organism-based; parameters: dose 10 mg/kg, route oral; settings: in vivo; method in brief: as §2
[10] = Oral bioavailability in ICR mouse at 10 mg/kg; type: ADME, organism-based; settings: in vivo; method in brief: as §2
[11] = Cmax in ICR mouse at 10 mg/kg, po; type: ADME, organism-based; parameters: dose 10 mg/kg, route oral; settings: in vivo; method in brief: as §2
[12] = Half life in Sprague-Dawley rat at 5 mg/kg, po; type: ADME, organism-based; parameters: dose 5 mg/kg, route oral; settings: in vivo; method in brief: as §2
[13] = Cmax in Sprague-Dawley rat at 5 mg/kg, po; type: ADME, organism-based; parameters: dose 5 mg/kg, route oral; settings: in vivo; method in brief: as §2
[14] = AUC (0 to last) in ICR mouse at 10 mg/kg, po; type: ADME, organism-based; parameters: time 0 - last, dose 10 mg/kg, route oral; settings: plasma; method in brief: as §2
[15] = target: Receptor-type tyrosine-protein kinase FLT3 (Homo sapiens) (UniProt P36888); settings: 3 uM
[16] = target: Hepatocyte growth factor receptor (Homo sapiens, UniProt P08581); experiment: Inhibition of MET at 3 uM
[17] = target: Insulin-like growth factor 1 receptor (Homo sapiens, UniProt P08069); settings: 3 uM
[18] = target: Aurora kinase A (Homo sapiens) (UniProt O14965); experiment: Inhibition of Aurora A at 3 uM
[19] = target: Platelet-derived growth factor receptor alpha (Homo sapiens, UniProt P16234); settings: 3 uM
[20] = target: Focal adhesion kinase 1 (Homo sapiens, UniProt Q05397); settings: 3 uM
[21] = target: Cyclin-dependent kinase 1/cyclin B1 (Homo sapiens) (UniProt P06493+P14635); settings: 3 uM
[22] = target: Fibroblast growth factor receptor 1 (Homo sapiens, UniProt P11362); settings: 3 uM
[23] = target: Vascular endothelial growth factor receptor 1 (Homo sapiens, UniProt P17948); experiment: Inhibition of Flt1 at 3 uM
[24] = target: Tyrosine-protein kinase SYK (Homo sapiens, UniProt P43405); experiment: Inhibition of Syk at 3 uM
[25] = target: Mast/stem cell growth factor receptor Kit (Homo sapiens, UniProt P10721); settings: 3 uM
[26] = target: T1, Receptor tyrosine-protein kinase erbB-2 (Homo sapiens, UniProt P04626); settings: SK-BR-3, 1 uM
[27] = target: Dual specificity mitogen-activated protein kinase kinase 1 (Homo sapiens, UniProt Q02750); settings: 3 uM
[28] = target: Insulin receptor (Homo sapiens, UniProt P06213); settings: 3 uM
[29] = target: 5'-AMP-activated protein kinase catalytic subunit alpha-1 (Homo sapiens, UniProt Q13131); settings: 3 uM
[30] = target: Platelet-derived growth factor receptor beta (Homo sapiens, UniProt P09619); settings: 3 uM
[31] = target: Tyrosine-protein kinase ABL1 (Homo sapiens, UniProt P00519); experiment: Inhibition of Abl at 3 uM
[32] = target: Serine/threonine-protein kinase pim-1 (Homo sapiens, UniProt P11309); settings: 3 uM
[33] = target: Tyrosine-protein kinase JAK2 (Homo sapiens, UniProt O60674); settings: 3 uM
[34] = target: T1, Receptor tyrosine-protein kinase erbB-2; settings: SK-BR-3, 1 uM; remark: listed apart in the source
[35] = target: Serine/threonine-protein kinase STK11 (Homo sapiens) (UniProt Q15831); settings: 3 uM
[36] = target: Tyrosine-protein kinase Blk (Homo sapiens) (UniProt P51451); experiment: Inhibition of Blk at 3 uM

T1 sequence (P04626 whole entry): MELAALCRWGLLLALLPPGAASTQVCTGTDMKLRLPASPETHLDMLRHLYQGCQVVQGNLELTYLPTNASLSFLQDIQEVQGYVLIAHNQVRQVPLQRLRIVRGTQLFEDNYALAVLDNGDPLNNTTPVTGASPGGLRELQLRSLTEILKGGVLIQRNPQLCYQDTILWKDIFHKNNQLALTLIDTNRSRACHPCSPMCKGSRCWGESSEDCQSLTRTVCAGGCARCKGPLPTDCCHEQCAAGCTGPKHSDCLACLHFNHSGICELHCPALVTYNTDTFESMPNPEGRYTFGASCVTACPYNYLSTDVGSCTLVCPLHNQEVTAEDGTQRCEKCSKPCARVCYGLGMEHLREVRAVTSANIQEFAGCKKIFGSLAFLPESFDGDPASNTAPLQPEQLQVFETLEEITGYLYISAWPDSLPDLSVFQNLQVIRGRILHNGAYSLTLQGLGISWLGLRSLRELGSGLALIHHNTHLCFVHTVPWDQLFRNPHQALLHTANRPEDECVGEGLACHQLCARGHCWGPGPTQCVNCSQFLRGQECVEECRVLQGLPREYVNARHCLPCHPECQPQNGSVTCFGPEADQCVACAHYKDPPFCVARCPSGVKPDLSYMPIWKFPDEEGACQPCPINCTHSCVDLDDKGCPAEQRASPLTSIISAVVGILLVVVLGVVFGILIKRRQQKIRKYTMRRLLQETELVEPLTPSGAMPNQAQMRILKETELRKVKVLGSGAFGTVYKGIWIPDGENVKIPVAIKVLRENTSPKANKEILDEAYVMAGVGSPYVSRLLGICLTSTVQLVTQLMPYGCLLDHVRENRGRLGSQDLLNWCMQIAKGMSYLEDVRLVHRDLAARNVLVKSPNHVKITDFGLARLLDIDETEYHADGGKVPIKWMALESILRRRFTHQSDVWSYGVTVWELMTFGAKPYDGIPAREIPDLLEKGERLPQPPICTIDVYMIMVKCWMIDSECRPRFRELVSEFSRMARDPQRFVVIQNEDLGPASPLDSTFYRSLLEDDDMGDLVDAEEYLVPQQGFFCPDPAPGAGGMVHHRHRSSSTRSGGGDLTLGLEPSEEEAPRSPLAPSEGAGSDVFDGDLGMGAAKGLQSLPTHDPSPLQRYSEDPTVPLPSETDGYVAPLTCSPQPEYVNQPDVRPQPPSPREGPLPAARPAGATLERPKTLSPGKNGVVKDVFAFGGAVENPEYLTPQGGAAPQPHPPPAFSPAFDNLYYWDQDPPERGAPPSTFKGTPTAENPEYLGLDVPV
Chain of Hepatocyte growth factor receptor (P08581 whole entry): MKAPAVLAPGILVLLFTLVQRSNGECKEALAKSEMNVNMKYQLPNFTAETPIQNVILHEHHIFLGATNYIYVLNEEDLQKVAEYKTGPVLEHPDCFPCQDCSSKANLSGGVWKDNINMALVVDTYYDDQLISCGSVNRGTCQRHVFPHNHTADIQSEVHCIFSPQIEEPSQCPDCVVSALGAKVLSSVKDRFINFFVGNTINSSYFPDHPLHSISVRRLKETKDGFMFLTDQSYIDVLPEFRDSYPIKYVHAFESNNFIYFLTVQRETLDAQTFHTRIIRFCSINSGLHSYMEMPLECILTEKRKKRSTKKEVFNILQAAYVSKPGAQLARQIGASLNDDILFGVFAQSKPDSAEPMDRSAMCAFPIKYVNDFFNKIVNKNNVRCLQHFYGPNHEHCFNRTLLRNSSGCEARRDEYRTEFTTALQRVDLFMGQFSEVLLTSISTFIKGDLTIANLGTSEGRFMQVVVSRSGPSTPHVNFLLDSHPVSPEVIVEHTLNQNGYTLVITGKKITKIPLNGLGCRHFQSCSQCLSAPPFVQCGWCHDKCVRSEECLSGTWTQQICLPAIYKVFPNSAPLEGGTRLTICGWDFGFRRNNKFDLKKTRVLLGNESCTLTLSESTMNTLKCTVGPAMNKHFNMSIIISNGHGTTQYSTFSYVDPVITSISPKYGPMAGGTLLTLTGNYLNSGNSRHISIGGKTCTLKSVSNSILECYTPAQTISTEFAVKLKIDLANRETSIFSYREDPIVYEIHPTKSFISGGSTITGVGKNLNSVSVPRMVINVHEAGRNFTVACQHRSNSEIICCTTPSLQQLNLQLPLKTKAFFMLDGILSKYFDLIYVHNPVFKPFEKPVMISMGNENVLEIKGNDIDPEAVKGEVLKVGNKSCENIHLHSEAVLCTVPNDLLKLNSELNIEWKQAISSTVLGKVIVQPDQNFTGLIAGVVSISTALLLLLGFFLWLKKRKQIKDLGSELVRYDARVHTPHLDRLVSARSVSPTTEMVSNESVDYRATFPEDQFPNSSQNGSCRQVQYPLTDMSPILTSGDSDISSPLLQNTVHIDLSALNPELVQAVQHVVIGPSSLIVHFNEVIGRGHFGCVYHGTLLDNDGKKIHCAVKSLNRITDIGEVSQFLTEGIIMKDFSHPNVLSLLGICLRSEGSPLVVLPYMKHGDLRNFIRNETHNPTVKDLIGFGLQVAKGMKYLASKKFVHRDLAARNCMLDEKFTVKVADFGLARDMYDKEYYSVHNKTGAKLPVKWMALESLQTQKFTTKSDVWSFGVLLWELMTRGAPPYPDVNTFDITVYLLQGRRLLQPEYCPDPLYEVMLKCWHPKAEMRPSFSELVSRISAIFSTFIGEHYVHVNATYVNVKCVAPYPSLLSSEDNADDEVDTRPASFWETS
Chain of Focal adhesion kinase 1 (Q05397 2-1052 limits assumed): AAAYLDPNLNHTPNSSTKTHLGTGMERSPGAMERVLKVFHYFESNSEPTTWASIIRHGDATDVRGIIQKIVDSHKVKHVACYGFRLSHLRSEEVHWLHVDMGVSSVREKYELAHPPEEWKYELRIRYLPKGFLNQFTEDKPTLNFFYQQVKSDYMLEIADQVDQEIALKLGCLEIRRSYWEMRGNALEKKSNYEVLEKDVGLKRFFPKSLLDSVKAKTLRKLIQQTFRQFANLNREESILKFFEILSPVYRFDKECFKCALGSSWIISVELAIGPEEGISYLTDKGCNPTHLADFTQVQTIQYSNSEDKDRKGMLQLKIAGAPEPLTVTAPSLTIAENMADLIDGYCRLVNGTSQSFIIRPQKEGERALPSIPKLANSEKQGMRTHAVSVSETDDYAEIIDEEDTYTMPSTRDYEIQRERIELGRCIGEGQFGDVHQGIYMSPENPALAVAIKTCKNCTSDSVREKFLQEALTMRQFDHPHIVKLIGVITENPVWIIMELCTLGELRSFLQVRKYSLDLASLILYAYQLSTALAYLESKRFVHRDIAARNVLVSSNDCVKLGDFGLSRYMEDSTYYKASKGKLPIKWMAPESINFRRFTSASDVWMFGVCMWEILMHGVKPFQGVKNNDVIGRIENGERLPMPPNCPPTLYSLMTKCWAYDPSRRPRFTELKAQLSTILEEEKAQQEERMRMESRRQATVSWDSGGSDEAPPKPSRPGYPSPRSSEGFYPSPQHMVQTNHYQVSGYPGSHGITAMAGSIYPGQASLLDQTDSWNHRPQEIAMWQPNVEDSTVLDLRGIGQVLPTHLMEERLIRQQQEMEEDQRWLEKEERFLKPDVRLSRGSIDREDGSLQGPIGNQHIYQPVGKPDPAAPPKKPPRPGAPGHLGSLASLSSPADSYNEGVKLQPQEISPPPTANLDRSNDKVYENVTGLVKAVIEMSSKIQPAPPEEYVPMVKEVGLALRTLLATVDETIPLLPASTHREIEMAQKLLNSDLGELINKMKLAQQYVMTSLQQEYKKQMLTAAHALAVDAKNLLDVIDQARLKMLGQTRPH
Chain of Cyclin-dependent kinase 1/cyclin B1 (Homo sapiens) (P06493 whole entry, looked up): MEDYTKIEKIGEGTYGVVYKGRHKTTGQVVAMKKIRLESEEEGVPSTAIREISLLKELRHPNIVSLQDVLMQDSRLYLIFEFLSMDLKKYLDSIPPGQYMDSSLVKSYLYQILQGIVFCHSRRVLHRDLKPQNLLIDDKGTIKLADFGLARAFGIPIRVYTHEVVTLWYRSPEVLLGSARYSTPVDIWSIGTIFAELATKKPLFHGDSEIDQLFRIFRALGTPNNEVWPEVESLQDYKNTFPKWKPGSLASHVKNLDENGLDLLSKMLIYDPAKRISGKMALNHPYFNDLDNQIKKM
Chain of Cyclin-dependent kinase 1/cyclin B1 (Homo sapiens) (P14635 whole entry, looked up): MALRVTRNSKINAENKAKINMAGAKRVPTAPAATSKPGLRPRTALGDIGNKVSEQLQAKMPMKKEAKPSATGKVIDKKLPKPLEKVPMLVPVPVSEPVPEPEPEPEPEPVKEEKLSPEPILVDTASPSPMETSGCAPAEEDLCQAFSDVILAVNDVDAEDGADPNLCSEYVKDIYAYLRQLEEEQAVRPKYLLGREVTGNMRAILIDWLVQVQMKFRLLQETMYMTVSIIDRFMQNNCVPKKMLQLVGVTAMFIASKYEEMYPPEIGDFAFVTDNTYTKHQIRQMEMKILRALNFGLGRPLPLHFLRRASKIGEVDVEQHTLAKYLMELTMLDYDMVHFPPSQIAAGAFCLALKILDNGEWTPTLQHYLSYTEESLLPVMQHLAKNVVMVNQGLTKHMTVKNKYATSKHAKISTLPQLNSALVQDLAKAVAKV
Chain of Dual specificity mitogen-activated protein kinase kinase 1 (Q02750 whole entry): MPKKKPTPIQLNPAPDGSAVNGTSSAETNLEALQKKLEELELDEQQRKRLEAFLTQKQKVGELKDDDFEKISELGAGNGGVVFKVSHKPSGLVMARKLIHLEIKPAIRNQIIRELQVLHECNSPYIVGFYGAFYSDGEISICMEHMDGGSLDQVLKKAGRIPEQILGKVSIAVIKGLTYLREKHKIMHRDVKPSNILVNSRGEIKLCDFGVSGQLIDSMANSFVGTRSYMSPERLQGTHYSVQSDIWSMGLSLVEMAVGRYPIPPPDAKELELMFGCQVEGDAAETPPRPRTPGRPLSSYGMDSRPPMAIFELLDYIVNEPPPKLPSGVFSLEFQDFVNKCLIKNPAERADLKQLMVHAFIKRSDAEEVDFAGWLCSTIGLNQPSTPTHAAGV

SMILES: C=CC(=O)NCc1coc(-c2c(N)ncnc2Nc2ccc(Oc3ccc(Cl)cc3Cl)c(Cl)c2)n1
IC50 [1]: 105 nM
IC50 [2]: 6.5 nM

SMILES: C=CC(=O)NCc1cc(-c2cncnc2Nc2ccc(OCc3ccccn3)c(Cl)c2)on1
IC50 [1]: 2.2 nM
IC50 [2]: 122 nM

SMILES: C=CC(=O)NCc1coc(-c2c(N)ncnc2Nc2ccc(Oc3ccc(C)nc3)c(Cl)c2)n1
IC50 [1]: 68 nM
IC50 [2]: 6.1 nM

SMILES: C=CC(=O)NCc1coc(-c2c(N)ncnc2Nc2ccc(Oc3ccccc3F)c(Cl)c2)n1
IC50 [1]: 29 nM
IC50 [2]: 4.7 nM

SMILES: C=CC(=O)NCc1coc(-c2c(N)ncnc2Nc2ccc(OCc3ccccn3)c(F)c2)n1
half-life at 5 µM ([3]; liver microsomes): 9 min
half-life at 5 µM ([4]; liver microsomes): 44 min
half-life at 5 µM ([5]; liver microsomes): 16 min
IC50 [1]: 63 nM
half-life at 5 µM ([6]; liver microsomes): 27 min
IC50 [2]: 6.1 nM

SMILES: C=CC(=O)NCC#Cc1cncnc1Nc1ccc(OCc2ccccn2)c(Cl)c1
IC50 [1]: > 1000 nM
IC50 [2]: > 1000 nM

SMILES: C=CC(=O)NCc1coc(-c2c(N)ncnc2Nc2ccc(Cl)c(Cl)c2F)n1
half-life at 5 µM ([3]; liver microsomes): 74 min
half-life at 5 µM ([4]; liver microsomes): > 100 min
half-life at 5 µM ([5]; liver microsomes): > 100 min
IC50 [1]: 282 nM
half-life at 5 µM ([6]; liver microsomes): > 100 min
IC50 [2]: 92.6 nM

SMILES: C=CC(=O)NCc1coc(-c2c(N)ncnc2Nc2ccc(Oc3ccc(C)nc3)c(C)c2)n1
half-life at 5 µM ([3]; microsomes): 43 min
half-life at 5 µM ([4]; microsomes): 41 min
half-life at 5 µM ([5]; microsomes): 17 min
IC50 [1]: 64 nM
half-life at 5 µM ([6]; microsomes): 39 min
IC50 [2]: 1.1 nM

SMILES: C=CC(=O)Nc1cccc(-c2cncnc2Nc2ccc(OCc3ccccn3)c(Cl)c2)c1
IC50 [1]: 593 nM
IC50 [2]: 6.1 nM

SMILES: C=CC(=O)NCc1coc(-c2cncnc2Nc2ccc(OCc3ccccn3)c(Cl)c2)n1
IC50 [1]: 105 nM
IC50 [2]: 9.7 nM

SMILES: C=CC(=O)NCc1coc(-c2c(N)ncnc2Nc2ccc(Oc3cccc(Cl)c3Cl)c(Cl)c2)n1
IC50 [1]: 113 nM
IC50 [2]: 18.2 nM

SMILES: C=CC(=O)NCCNC(=O)c1c(N)ncnc1Nc1ccc(OCc2ccccn2)c(Cl)c1
IC50 [1]: > 1000 nM
IC50 [2]: > 1000 nM

Second part, led by results:

half-life at 5 µM ([3]; liver microsomes): 57 min
half-life at 5 µM ([4]; liver microsomes): > 100 min
half-life at 5 µM ([5]; liver microsomes): 51 min
half-life at 5 µM ([6]; liver microsomes): 96 min
SMILES: C=CC(=O)NCc1coc(-c2c(N)ncnc2Nc2ccc(Oc3cc(Cl)ccc3Cl)c(Cl)c2)n1
IC50 [1]: 184 nM
IC50 [2]: 1.9 nM

half-life at 5 µM ([3]; liver microsomes): 9 min
half-life at 5 µM ([4]; liver microsomes): 9 min
half-life at 5 µM ([5]; liver microsomes): 24 min
half-life at 5 µM ([6]; liver microsomes): 16 min
SMILES: C=CC(=O)NCc1coc(-c2c(N)ncnc2Nc2ccc(F)c(Cl)c2)n1
IC50 [1]: 52 nM
IC50 [2]: 34.1 nM

half-life at 5 µM ([3]; liver microsomes): > 100 min
half-life at 5 µM ([4]; liver microsomes): > 100 min
half-life at 5 µM ([5]; liver microsomes): 66 min
half-life at 5 µM ([6]; liver microsomes): > 100 min
SMILES: C=CC(=O)NCc1coc(-c2c(N)ncnc2Nc2ccc(Oc3ccc(F)cc3)c(Cl)c2)n1
IC50 [1]: 39 nM
IC50 [2]: 6 nM

half-life at 5 µM ([3]; liver microsomes): 15 min
half-life at 5 µM ([4]; liver microsomes): 24 min
half-life at 5 µM ([5]; liver microsomes): 16 min
half-life at 5 µM ([6]; liver microsomes): 39 min
SMILES: C=CC(=O)NCc1coc(-c2c(N)ncnc2Nc2ccc(Oc3ccccn3)c(Cl)c2)n1
IC50 [1]: 36 nM
IC50 [2]: 1.7 nM

half-life at 5 µM ([3]; liver microsomes): > 100 min
half-life at 5 µM ([4]; liver microsomes): > 100 min
half-life at 5 µM ([5]; liver microsomes): 54 min
half-life at 5 µM ([6]; liver microsomes): > 100 min
SMILES: C=CC(=O)NCc1coc(-c2c(N)ncnc2Nc2ccc(Oc3cccc(F)c3)c(Cl)c2)n1
IC50 [1]: 75 nM
IC50 [2]: 0.5 nM

half-life at 5 µM ([3]; liver microsomes): 48 min
half-life at 5 µM ([4]; liver microsomes): > 100 min
half-life at 5 µM ([5]; liver microsomes): 59 min
half-life at 5 µM ([6]; liver microsomes): > 100 min
SMILES: C=CC(=O)NCc1coc(-c2c(N)ncnc2Nc2ccc(Oc3ccccc3)c(Cl)c2)n1
IC50 [1]: 60 nM
IC50 [2]: 3.1 nM

bioavailability [7]: 21.9%
AUC(0-t) [8]: 440 ng·h/mL
half-life [9]: 1660 min
bioavailability [10]: 21.6%
Cmax [11]: 282 ng/mL
half-life [12]: 194 min
Cmax [13]: 189 ng/mL
AUC(0-t) [14]: 455 ng·h/mL
SMILES: C=CC(=O)NCc1coc(-c2c(N)ncnc2Nc2ccc(OCc3ccccn3)c(Cl)c2)n1.Cl

inhibition [15]: 0%
inhibition [16]: 13%
inhibition [17]: 0%
inhibition [18]: 42%
inhibition [19]: 0%
inhibition [20]: 0%
inhibition [21]: 0%
inhibition [22]: 0%
inhibition [23]: 15%
inhibition [24]: 15%
inhibition [25]: 0%
inhibition [26]: 87.5%
inhibition [27]: 14%
inhibition [28]: 0%
inhibition [29]: 0%
inhibition [30]: 0%
inhibition [31]: 15%
inhibition [32]: 2%
inhibition [33]: 0%
inhibition [34]: 68.2%
inhibition [35]: 0%
inhibition [36]: 77%
SMILES: C=CC(=O)NCc1coc(-c2c(N)ncnc2Nc2ccc(OCc3ccccn3)c(Cl)c2)n1

half-life at 5 µM ([3]; microsomes): > 100 min
half-life at 5 µM ([4]; microsomes): > 100 min
half-life at 5 µM ([5]; microsomes): > 100 min
half-life at 5 µM ([6]; microsomes): > 100 min
SMILES: C=CC(=O)NCc1coc(-c2c(N)ncnc2Nc2ccc(Oc3cc(C(F)(F)F)nn3C)c(Cl)c2)n1
IC50 [1]: 65 nM
IC50 [2]: 3.3 nM

half-life at 5 µM ([3]; liver microsomes): 18 min
half-life at 5 µM ([4]; liver microsomes): 39 min
half-life at 5 µM ([5]; liver microsomes): 9 min
half-life at 5 µM ([6]; liver microsomes): 15 min
SMILES: C=CC(=O)NCc1coc(-c2c(N)ncnc2Nc2ccc(Oc3cccnc3)c(Cl)c2)n1
IC50 [1]: 68 nM
IC50 [2]: 2.4 nM

half-life at 5 µM ([3]; microsomes): 39 min
half-life at 5 µM ([4]; microsomes): 51 min
half-life at 5 µM ([5]; microsomes): 25 min
half-life at 5 µM ([6]; microsomes): > 100 min
SMILES: C=CC(=O)NCc1coc(-c2c(N)ncnc2Nc2ccc(Oc3ccnn3C)c(Cl)c2)n1
IC50 [1]: 66 nM
IC50 [2]: 4 nM

half-life at 5 µM ([4]; liver microsomes): > 100 min
half-life at 5 µM ([5]; liver microsomes): 29 min
half-life at 5 µM ([6]; liver microsomes): 45 min
SMILES: C=CC(=O)NCc1coc(-c2c(N)ncnc2Nc2ccc(OCc3cccc(F)c3)c(Cl)c2)n1
IC50 [1]: 59 nM
IC50 [2]: 3.9 nM

Reference: ChEMBL document CHEMBL2034880, “Synthesis and biological evaluation of pyrimidine-based dual inhibitors of human epidermal growth factor receptor 1 (HER-1) and HER-2 tyrosine kinases” (J Med Chem, 2012)
